Experimental data published in ChEMBL document CHEMBL1158530, “Phosphate ester derivatives of homocamptothecin: synthesis, solution stabilities and antitumor activities” (Bioorg Med Chem, 2010).
The source made the active and inactive calls. The calls are words filed in the database; no cut-off is given here.

Assays:
[1] = tested on: MDA-MB-435; assay: Cytotoxicity against human MDA-MB-435 cells after 72 hrs by MTT assay; assay type: functional, cell-based; settings: MDA-MB-435, 72 h
How it was run: (§1)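 A549, MDA-MB-435 and LOVO cells seeded at 6000–10,000 per well. Treated in triplicate with graded drug concentrations for 72 h at 37 °C. Viability read by MTT; IC50 taken from the dose–response curve.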

[2] = tested on: LoVo; assay: Cytotoxicity against human LoVo cells after 72 hrs by MTT assay; assay type: functional, cell-based; how it was run: as §1
[3] = tested on: A549; assay: Cytotoxicity against human A549 cells after 72 hrs by MTT assay; assay type: functional, cell-based; settings: A549, 72 h; how it was run: as §1
[4] = species on record: Bos taurus; assay: Inhibition of calf thymus topoisomerase 1-mediated relaxation of Escherichia coli pBR322 plasmid DNA at 1 uM after 15 mins by cleavable complex assay
How it was run: (§2)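 Calf thymus Topo I (0.5 U) with 0.25 μg supercoiled pBR322 in Topo I buffer containing BSA, with or without drug, 37 °C for 15 min. Stopped with 0.5% SDS final. Run on 0.8% agarose gel in TAE, 120 V for 40 min, stained with ethidium bromide, viewed under UV.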

[5] = species on record: Bos taurus; assay: Inhibition of calf thymus topoisomerase 1-mediated relaxation of Escherichia coli pBR322 plasmid DNA after 15 mins by cleavable complex assay
How it was run: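 Calf thymus Topo I (0.5 U) incubated with 0.25 μg supercoiled pBR322 DNA in Topo I buffer with 0.1% BSA stock, with or without drug at 1, 10 and 50 μM, 37 °C for 15 min. Stopped with SDS (0.5% final). Products resolved on 0.8% agarose gel in TAE (120 V, 40 min), ethidium bromide stained, imaged under UV.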

[6] = Chemical stability assessed as compound remaining at pH 3.0 after 24 hrs by modified HPLC method; assay type: physicochemical; settings: buffer, read-out: Stability
How it was run: (§3)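 Drug in DMSO (2 mM, 430 μL) added to 70 μL of aqueous solution preincubated 5 min at 37 °C. Samples held at 37 °C, pH 3.0 or pH 7.4. Percent of initial phosphate-form concentration followed by modified HPLC.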

[7] = tested on: A549; assay: Antitumor activity against human A549 cells xenografted in BALB/c mouse assessed as inhibition of tumor growth at 6.25 to 25 mg/kg, ip relative to control; assay type: functional; settings: dose mg/kg 6.25-25; route intraperitoneal
How it was run: (§4)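 Male BALB/c nude mice (18-20g) implanted subcutaneously in right axilla with A549 cells. Treatment started at day 17 when tumors reached about 100–300 mm³. Single ip injection on day 17, six mice per group, eight controls. Caliper length and width every 4 days, TV = 1/2 × a × b². Sacrificed day 35, tumors removed; growth inhibition relative to placebo controls.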

[8] = tested on: A549; assay: Antitumor activity against human A549 cells xenografted in BALB/c mouse assessed as inhibition of tumor growth at 25 mg/kg, ip relative to control; assay type: functional; settings: route intraperitoneal, read-out: TGI; how it was run: as §4
[9] = tested on: A549; assay: Antitumor activity against human A549 cells xenografted in ip dosed BALB/c mouse assessed as tumor regression; assay type: functional, organism-based; how it was run: as §4
[10] = Chemical stability assessed as compound remaining at pH 7.4 after 24 hrs by modified HPLC method; assay type: physicochemical; settings: buffer, read-out: Stability; how it was run: as §3
[11] = species on record: Bos taurus; assay: Inhibition of calf thymus topoisomerase 1-mediated relaxation of Escherichia coli pBR322 plasmid DNA at 100 uM after 15 mins by cleavable complex assay; how it was run: as §2
[12] = tested on: A549; assay: Antitumor activity against human A549 cells xenografted in BALB/c mouse assessed as inhibition of tumor growth at 50 mg/kg, ip relative to control; assay type: functional; settings: route intraperitoneal, read-out: TGI; how it was run: as §4

| SMILES | IC50 [1] [µM] | IC50 [2] [µM] | IC50 [3] [µM] | also measured |
| --- | --- | --- | --- | --- |
| CCOP(=O)(OCC)Oc1ccc2nc3c(c(C)c2c1)Cn1c-3cc2c(c1=O)COC(=O)C[C@]2(O)CC | 0.79 | 1.26 | 8.05 | – |
| CC[C@@]1(O)C(=O)OCc2c1cc1n(c2=O)Cc2cc3ccccc3nc2-1 | – | – | – | inhibition [4]: inactive |
| CC[C@@]1(O)CC(=O)OCc2c1cc1n(c2=O)Cc2c-1nc1ccc(O)cc1c2C | < 0.001 | 0.01 | 0.03 | inhibition [5]: Dose-dependent effect |
| CC[C@@]1(O)CC(=O)OCc2c1cc1n(c2=O)Cc2c-1nc1ccc(OP(=O)(O)OCc3ccccc3)cc1c2C | 10.8 | 9.31 | 29.4 | – |
| CCCCOP(=O)(OCCCC)Oc1ccc2nc3c(c(C)c2c1)Cn1c-3cc2c(c1=O)COC(=O)C[C@]2(O)CC | 0.51 | 0.91 | 2.84 | remaining at 24 h [6]: 100%; TGI [7]: 25%; inhibition in vivo at 25 mg/kg [8]: 59%; Activity [9]: Dose-dependent effect; remaining at 24 h [10]: 95%; inhibition [11]: Active |
| CC[C@@]1(O)C(=O)OCc2c1cc1n(c2=O)Cc2cc3c(CN(C)C)c(O)ccc3nc2-1 [TOPOTECAN] | < 0.001 | 0.02 | 0.04 | – |
| CC[C@@]1(O)CC(=O)OCc2c1cc1n(c2=O)Cc2c-1nc1ccc(OP(=O)(OCC(F)(F)F)OCC(F)(F)F)cc1c2C | 0.22 | 5.42 | 15.5 | – |
| CC[C@@]1(O)CC(=O)OCc2c1cc1n(c2=O)Cc2c-1nc1ccc(OP(=O)(OC(C)C)OC(C)C)cc1c2C | 3.4 | 5.56 | 11.4 | – |
| CCCCCOP(=O)(OCCCCC)Oc1ccc2nc3c(c(C)c2c1)Cn1c-3cc2c(c1=O)COC(=O)C[C@]2(O)CC | 0.72 | 1.19 | 2.3 | inhibition in vivo at 50 mg/kg [12]: 42%; remaining at 24 h [6]: 100%; Activity [9]: Dose-dependent effect; remaining at 24 h [10]: 91% |
| CCOP(=O)(O)Oc1ccc2nc3c(c(C)c2c1)Cn1c-3cc2c(c1=O)COC(=O)C[C@]2(O)CC | 5.26 | 7.24 | 11.4 | – |
| CCCCCCCCCCCCCCCCOP(=O)(OCCCCCCCCCCCCCCCC)Oc1ccc2nc3c(c(C)c2c1)Cn1c-3cc2c(c1=O)COC(=O)C[C@]2(O)CC | > 100 | > 100 | > 100 | – |
| CCc1c2c(nc3ccc(OC(=O)N4CCC(N5CCCCC5)CC4)cc13)-c1cc3c(c(=O)n1C2)COC(=O)[C@]3(O)CC [IRINOTECAN] | 1.14 | 4.99 | 4.61 | inhibition in vivo at 50 mg/kg [12]: 51% |
